Reference: ChEMBL document CHEMBL1629654, “Breakthrough Aspergillus fumigatus and Candida albicans double infection during caspofungin treatment: laboratory characteristics and implication for susceptibility testing” (2009)
In brackets after ≈: the same amount, converted by molar mass. Activity calls are given as the source filed them. The rule behind the calls is not given here. *1 amine or outer side, *2 acyl side, *3 side chain or, on linkers, in order; H or OH if unused. Where a SMILES comes first, the peptide text is derived from it. Bridges are numbered along the chain shown (N, C = ends). [ ]: non-standard residue; d: D form. The star is where a group is joined. pTerphenylCO(4''-OnC5H11) = CCCCCOc1ccc(-c2ccc(-c3ccc(C(=O)*)cc3)cc2)cc1; Orn(4R-OH,5R-OH) = O=C([C@H](C[C@@H](O)[C@@H](O)N[*:3])N[*:1])[*:2]; hTyr(3S-OH,4S-OH) = N[C@H](C(=O)O)[C@H](O)[C@@H](O)c1ccc(O)cc1; Pro(3S-OH,4S-Me) = C[C@H]1CN[C@H](C(=O)O)[C@H]1O; Hyp = O=C(O)[C@@H]1C[C@@H](O)CN1

Tests used:
Candida albicans [1] = experiment: Antimicrobial activity against Candida albicans isolate C after 48 hrs by Etest; assay type: functional
In short: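 Etest on RPMI 1640 agar with 2% glucose, run per the manufacturer's instructions. Index and control clinical blood isolates were tested in parallel.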

Candida albicans [2] = experiment: Antimicrobial activity against Candida albicans isolate R after 48 hrs by Etest; assay type: functional
In short: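 Etest on RPMI 1640 agar with 2% glucose, performed according to the manufacturer's recommendations.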

Candida albicans [3] = experiment: Antimicrobial activity against Candida albicans isolate R at 5 ug/ml grown on RPMI 1640 medium after 48 hrs by disk diffusion method; assay type: functional
In short: (§1)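 Disk diffusion on 90-mm RPMI 1640 with 2% glucose agar or on Mueller-Hinton agar. Plates were swabbed in three directions with a yeast suspension of 1–5 × 10^6 cells/ml. Paper disks (6 mm) held 1, 5 or 25 µg drug. Zone diameters were read at 24 and 48 h; values are means of two experiments.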

Candida albicans [4] = experiment: Antimicrobial activity against Candida albicans isolate S at 1 ug/ml grown on Muller-Hinton agar medium after 48 hrs by disk diffusion method; assay type: functional; in short: as §1
Candida albicans [5] = experiment: Antimicrobial activity against Candida albicans isolate C at 0.5 ug/ml after 48 hrs by agar dilution method; assay type: functional, organism-based
In short: (§2)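 Sabouraud agar wells contained caspofungin 0, 0.5, 1 or 2 µg/ml, or anidulafungin 0, 0.003, 0.125 or 0.5 µg/ml. Isolates were subcultured 2 days on CHROMagar. Suspensions of 1–5 × 10^6 CFU/ml in sterile water were diluted 1,500-fold, and 5 µl (about 3–15 cells) was spread per well. Growth was scored.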

Candida albicans [6] = experiment: Antimicrobial activity against Candida albicans isolate S at 5 ug/ml grown on RPMI 1640 medium after 48 hrs by disk diffusion method; assay type: functional; in short: as §1
Candida albicans [7] = experiment: Antimicrobial activity against Candida albicans isolate R at 1 ug/ml grown on RPMI 1640 medium after 48 hrs by disk diffusion method; assay type: functional; in short: as §1
Candida albicans [8] = experiment: Antimicrobial activity against Candida albicans isolate R at 25 ug/ml grown on RPMI 1640 medium after 48 hrs by disk diffusion method; assay type: functional; in short: as §1
Candida albicans [9] = experiment: Antimicrobial activity against Candida albicans isolate R at 5 ug/ml grown on Muller-Hinton agar medium after 24 hrs by disk diffusion method; assay type: functional; in short: as §1
Candida albicans [10] = experiment: Antimicrobial activity against Candida albicans isolate R after 24 hrs by microdilution method; assay type: functional
In short: (§3)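 Broth microdilution in microtiter plates, read spectrophotometrically at 490 nm. MIC taken as the lowest drug dilution giving 50% growth inhibition. C. krusei […] run as control in each run. Read at 24 h and 48 h; trailing growth noted at 48 h.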

Candida albicans [11] = experiment: Antimicrobial activity against Candida albicans isolate S at 5 ug/ml grown on RPMI 1640 medium after 24 hrs by disk diffusion method; assay type: functional; in short: as §1
Candida albicans [12] = experiment: Antimicrobial activity against Candida albicans isolate S at 1 ug/ml grown on Muller-Hinton agar medium after 24 hrs by disk diffusion method; assay type: functional; in short: as §1
Candida albicans [13] = experiment: Antimicrobial activity against Candida albicans isolate R at 25 ug/ml grown on Muller-Hinton agar medium after 48 hrs by disk diffusion method; assay type: functional; in short: as §1
Candida albicans [14] = experiment: Antimicrobial activity against Candida albicans isolate S at 1 ug/ml grown on RPMI 1640 medium after 24 hrs by disk diffusion method; assay type: functional; in short: as §1
Candida albicans [15] = experiment: Antimicrobial activity against Candida albicans isolate R after 48 hrs by microdilution method; assay type: functional; in short: as §3
Candida albicans [16] = experiment: Antimicrobial activity against Candida albicans isolate R at 1 ug/ml grown on RPMI 1640 medium after 24 hrs by disk diffusion method; assay type: functional; in short: as §1
Candida albicans [17] = experiment: Antimicrobial activity against Candida albicans isolate S at 25 ug/ml grown on RPMI 1640 medium after 24 hrs by disk diffusion method; assay type: functional; in short: as §1
Candida albicans [18] = experiment: Antimicrobial activity against Candida albicans isolate C at 0.003 ug/ml after 48 hrs by agar dilution method; assay type: functional, organism-based; in short: as §2
Candida albicans [19] = experiment: Antimicrobial activity against Candida albicans isolate R at 5 ug/ml grown on Muller-Hinton agar medium after 48 hrs by disk diffusion method; assay type: functional; in short: as §1
Candida albicans [20] = experiment: Antimicrobial activity against Candida albicans isolate S at 25 ug/ml grown on RPMI 1640 medium after 48 hrs by disk diffusion method; assay type: functional; in short: as §1
Candida albicans [21] = experiment: Antimicrobial activity against Candida albicans isolate C after 48 hrs by microdilution method; assay type: functional; in short: as §3
Candida albicans [22] = experiment: Antimicrobial activity against Candida albicans isolate S at 1 ug/ml grown on RPMI 1640 medium after 48 hrs by disk diffusion method; assay type: functional; in short: as §1
Candida albicans [23] = experiment: Antimicrobial activity against Candida albicans isolate R at 1 ug/ml grown on Muller-Hinton agar medium after 24 hrs by disk diffusion method; assay type: functional; in short: as §1
Candida albicans [24] = experiment: Antimicrobial activity against Candida albicans isolate C after 48 hrs by EUCAST microdilution method; assay type: functional
In short: (§4)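 EUCAST broth microdilution, plates read spectrophotometrically at 490 nm. MIC is the lowest dilution giving 50% growth inhibition. C. krusei […] control included in each run.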

Candida albicans [25] = experiment: Antimicrobial activity against Candida albicans isolate S at 5 ug/ml grown on Muller-Hinton agar medium after 48 hrs by disk diffusion method; assay type: functional; in short: as §1
Candida albicans [26] = experiment: Antimicrobial activity against Candida albicans isolate R at 25 ug/ml grown on RPMI 1640 medium after 24 hrs by disk diffusion method; assay type: functional; in short: as §1
Candida albicans [27] = experiment: Antimicrobial activity against Candida albicans isolate R at 0.5 ug/ml after 48 hrs by agar dilution method; assay type: functional, organism-based; in short: as §2
Candida albicans [28] = experiment: Antimicrobial activity against Candida albicans isolate S at 25 ug/ml grown on Muller-Hinton agar medium after 48 hrs by disk diffusion method; assay type: functional; in short: as §1
Candida albicans [29] = experiment: Antimicrobial activity against Candida albicans isolate S at 25 ug/ml grown on Muller-Hinton agar medium after 24 hrs by disk diffusion method; assay type: functional; in short: as §1
Candida albicans [30] = experiment: Antimicrobial activity against Candida albicans isolate R at 0.003 ug/ml after 48 hrs by agar dilution method; assay type: functional, organism-based; in short: as §2
Candida albicans [31] = experiment: Antimicrobial activity against Candida albicans isolate R after 48 hrs by EUCAST microdilution method; assay type: functional; in short: as §4
Candida albicans [32] = experiment: Antimicrobial activity against Candida albicans isolate R at 5 ug/ml grown on RPMI 1640 medium after 24 hrs by disk diffusion method; assay type: functional; in short: as §1
Candida albicans [33] = experiment: Antimicrobial activity against Candida albicans isolate S infected in NMRI mouse assessed as decrease in kidney bacterial burden at 12 mg/kg, ip measured on day 4; assay type: functional, organism-based; design: dose 12 mg/kg
Candida albicans [34] = experiment: Antimicrobial activity against Candida albicans isolate R at 25 ug/ml grown on Muller-Hinton agar medium after 24 hrs by disk diffusion method; assay type: functional; in short: as §1
Candida albicans [35] = experiment: Antimicrobial activity against Candida albicans isolate R infected in NMRI mouse assessed as decrease in kidney bacterial burden at 12 mg/kg, ip measured on day 4; assay type: functional, organism-based; design: dose 12 mg/kg
In short: (§5)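 NMRI mice (26–30 g), seven per group, were inoculated iv on day 0 with C. albicans (1 × 10^5 CFU). They received ip treatment on days 1–3 with anidulafungin 12 mg/kg or fluconazole 50 mg/kg; controls received saline. On day 4, kidneys were homogenised in saline and CFU counted by spot plating of 10-fold dilutions. Results are log10 CFU/ml; detection limit 50 CFU/ml; Mann-Whitney test.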

Candida albicans [36] = experiment: Antimicrobial activity against Candida albicans isolate R at 1 ug/ml grown on Muller-Hinton agar medium after 48 hrs by disk diffusion method; assay type: functional; in short: as §1
Candida albicans [37] = experiment: Antimicrobial activity against Candida albicans isolate S at 5 ug/ml grown on Muller-Hinton agar medium after 24 hrs by disk diffusion method; assay type: functional; in short: as §1
Candida albicans [38] = experiment: Antimicrobial activity against Candida albicans isolate C after 24 hrs by microdilution method; assay type: functional; in short: as §3
Candida albicans [39] = experiment: Antimicrobial activity against Candida albicans isolate R infected in NMRI mouse assessed as decrease in kidney bacterial burden at 50 mg/kg, ip measured on day 4; assay type: functional, organism-based; design: dose 50 mg/kg; in short: as §5
Candida albicans [40] = experiment: Antimicrobial activity against Candida albicans isolate S infected in NMRI mouse assessed as decrease in kidney bacterial burden at 50 mg/kg, ip measured on day 4; assay type: functional, organism-based; design: dose 50 mg/kg

C[C@@H]1[C@H](O)[C@@H](C)/C=C/C=C/C=C/C=C/C=C/C=C/C=C/[C@H](O[C@@H]2O[C@H](C)[C@@H](O)[C@H](N)[C@@H]2O)C[C@@H]2O[C@](O)(C[C@@H](O)C[C@@H](O)[C@H](O)CC[C@@H](O)C[C@@H](O)CC(=O)O[C@H]1C)C[C@H](O)[C@H]2C(=O)O [AMPHOTERICIN B]
MIC (Candida albicans [1]): 0.125 mg/L (≈ 0.135 µM)
MIC (Candida albicans [2]): 0.25 mg/L (≈ 0.271 µM)

CCCCCOc1ccc(-c2ccc(-c3ccc(C(=O)N[C@H]4C[C@@H](O)[C@@H](O)NC(=O)[C@@H]5[C@@H](O)[C@@H](C)CN5C(=O)[C@H]([C@@H](C)O)NC(=O)[C@H]([C@H](O)[C@@H](O)c5ccc(O)cc5)NC(=O)[C@@H]5C[C@@H](O)CN5C(=O)[C@H]([C@@H](C)O)NC4=O)cc3)cc2)cc1 [ANIDULAFUNGIN] ({pTerphenylCO(4''-OnC5H11)}-[Orn(4R-OH,5R-OH)]T[Hyp][hTyr(3S-OH,4S-OH)]T[Pro(3S-OH,4S-Me)]; lactam 1-C)
inhibition zone (IZ) (Candida albicans [3]): 8.8 mm
inhibition zone (IZ) (Candida albicans [4]): 13.9 mm
growth inhibition (GI) (Candida albicans [5]): Active
inhibition zone (IZ) (Candida albicans [6]): 15.7 mm
inhibition zone (IZ) (Candida albicans [7]): 7.8 mm
inhibition zone (IZ) (Candida albicans [8]): 7.1 mm
inhibition zone (IZ) (Candida albicans [9]): 9.4 mm
MIC (Candida albicans [10]): 0.5 mg/L (≈ 0.438 µM)
inhibition zone (IZ) (Candida albicans [11]): 15.9 mm
MIC (Candida albicans [1]): ≤ 0.002 mg/L
inhibition zone (IZ) (Candida albicans [12]): 13.2 mm
inhibition zone (IZ) (Candida albicans [13]): 7 mm
inhibition zone (IZ) (Candida albicans [14]): 13.7 mm
MIC (Candida albicans [15]): 0.25 mg/L (≈ 0.219 µM)
inhibition zone (IZ) (Candida albicans [16]): 8.5 mm
inhibition zone (IZ) (Candida albicans [17]): 14.9 mm
growth inhibition (GI) (Candida albicans [18]): inactive
inhibition zone (IZ) (Candida albicans [19]): 9.9 mm
inhibition zone (IZ) (Candida albicans [20]): 13.8 mm
MIC (Candida albicans [21]): ≤ 0.015 mg/L
inhibition zone (IZ) (Candida albicans [22]): 13.2 mm
inhibition zone (IZ) (Candida albicans [23]): 6.7 mm
MIC (Candida albicans [24]): ≤ 0.03 mg/L
inhibition zone (IZ) (Candida albicans [25]): 14.6 mm
inhibition zone (IZ) (Candida albicans [26]): 7.7 mm
growth inhibition (GI) (Candida albicans [27]): inactive
inhibition zone (IZ) (Candida albicans [28]): 13.1 mm
inhibition zone (IZ) (Candida albicans [29]): 12.8 mm
growth inhibition (GI) (Candida albicans [30]): inactive
MIC (Candida albicans [2]): 0.5 mg/L (≈ 0.438 µM)
MIC (Candida albicans [31]): 0.06 mg/L (≈ 0.0526 µM)
inhibition zone (IZ) (Candida albicans [32]): 9.5 mm
Activity (Candida albicans [33]): Active
inhibition zone (IZ) (Candida albicans [34]): 6.8 mm
Activity (Candida albicans [35]): inactive
inhibition zone (IZ) (Candida albicans [36]): 6.8 mm
inhibition zone (IZ) (Candida albicans [37]): 14.2 mm
MIC (Candida albicans [38]): 0.015 mg/L (≈ 0.0132 µM)

OC(Cn1cncn1)(Cn1cncn1)c1ccc(F)cc1F [FLUCONAZOLE]
MIC (Candida albicans [10]): ≤ 0.125 mg/L
MIC (Candida albicans [15]): ≤ 0.125 mg/L
MIC (Candida albicans [21]): ≤ 0.25 mg/L
MIC (Candida albicans [24]): 0.125 mg/L (≈ 0.408 µM)
Activity (Candida albicans [39]): Active
MIC (Candida albicans [31]): ≤ 0.125 mg/L
Activity (Candida albicans [40]): Active
MIC (Candida albicans [38]): 0.25 mg/L (≈ 0.816 µM)
